Data as given in PMC3478735 (ACS Nano, 2012).

Assays:
HeLa cells [1] = assay: Endosomal escape, codelivery of Calcein, fluorescence microscopy; type: cell-based, human
In short: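 HeLa cells plated 48 h ahead to ≥70% confluence. Calcein 0.25 mM added alone or with nanocomplexes (100 nM siRNA) in DMEM + 10% bovine serum, 1 h, 37 °C. Cells washed three times in PBS and imaged live (FITC filter). Cells with diffuse cytoplasmic fluorescence counted in ≥8 random fields, normalised to total cells (500–800 per carrier per experiment), reported as mean % per field.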

HeLa cells [2] = assay: Uptake of myr-TP-LyP-1 nanocomplexes in the presence of endocytosis inhibitors; type: cell-based, human; settings: inhibitor 1 h at 37 °C, then nanocomplexes (2 μM peptide, 100 nM siRNA) 1 h, flow cytometry
In short: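 HeLa cells at ~70% confluence. Small-molecule inhibitors applied 1 h at 37 °C. Then nanocomplexes of labelled peptide (2 μM) with GFP siRNA (100 nM) added for a further 1 h at 37 °C. Cells washed three times with cold PBS, trypsinised, and uptake read by flow cytometry.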

Compound	endosomal escape (HeLa cells [1])	uptake of myr-TP-LyP-1 nanocomplexes in the presence of the inhibitor (HeLa cells [2])
C[C@@H](O)[C@@H]1NC(=O)[C@H](CCCNC(=N)N)NC(=O)[C@H](CCCCN)NC(=O)[C@H](CC(N)=O)NC(=O)CNC(=O)[C@@H](N)CSSC[C@@H](C(=O)O)NC(=O)CNC(=O)[C@H](CCCNC(=N)N)NC1=O [LyP-1]	little or no endosomal escape	–
CCCCCCCCCC(=O)NC(CN1CCOCC1)C(O)c1ccccc1 (stereo not shown) [PDMP]	–	significantly decreased
N=C(N)NC(=O)c1nc(Cl)c(N)nc1N [amiloride]	–	significantly decreased
OCC1OC(O)CC(O)C1O (stereo not shown) [deoxyglucose]	–	significantly decreased
